Laboratory results from ChEMBL document CHEMBL1156690, “Synthesis, anti-HIV-1 integrase, and cytotoxic activities of 4-chloro-N-(4-oxopyrimidin-2-yl)-2-mercaptobenzenesulfonamide derivatives” (Eur J Med Chem, 2008).

How the values were obtained:
SNB-19 = assay: Growth inhibition of human SNB19 cells; assay type: functional
How it was run: (§1)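 Run by the US National Cancer Institute in vitro screen against a panel of 53–57 human tumor cell lines. GI₅₀ is defined as the molar concentration inhibiting 50% net cell growth. TGI is the concentration giving total growth inhibition.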

SR = assay: Growth inhibition of human SR cells; assay type: functional; how it was run: as §1
SF-268 [1] = assay: (§2) Growth inhibition of human SF268 cells; assay type: functional; how it was run: as §1
SK-MEL-5 = assay: Growth inhibition of human SK-MEL-5 cells; assay type: functional; how it was run: as §1
UACC-62 = assay: Growth inhibition of human UACC62 cells; assay type: functional; how it was run: as §1
M14 = assay: Growth inhibition of human M14 cells; assay type: functional; how it was run: as §1
HOP-62 = assay: Growth inhibition of human HOP62 cells; assay type: functional; how it was run: as §1
SNB-75 = assay: Growth inhibition of human SNB75 cells; assay type: functional; how it was run: as §1
BT-549 = assay: Growth inhibition of human BT549 cells; assay type: functional; how it was run: as §1
NCI-H522 = assay: Growth inhibition of human NCI-H522 cells; assay type: functional; how it was run: as §1
NCI-H322M = assay: Growth inhibition of human NCI-H322M cells; assay type: functional; how it was run: as §1
[2] = molecular target: T1, Human immunodeficiency virus type 1 integrase (Human immunodeficiency virus 1, UniProt Q7ZJM1); assay: Inhibition of HIV1 integrase 3' processing activity
T1 sequence (Q7ZJM1 whole entry): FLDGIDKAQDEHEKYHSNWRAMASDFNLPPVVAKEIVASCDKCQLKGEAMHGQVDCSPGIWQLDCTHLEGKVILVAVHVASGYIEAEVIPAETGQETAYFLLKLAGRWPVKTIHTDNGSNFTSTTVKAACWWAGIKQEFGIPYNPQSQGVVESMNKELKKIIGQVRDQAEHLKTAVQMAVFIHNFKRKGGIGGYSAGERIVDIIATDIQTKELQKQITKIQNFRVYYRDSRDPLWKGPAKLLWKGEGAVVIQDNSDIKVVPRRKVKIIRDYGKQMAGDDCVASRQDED
How it was run: (§3)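 HIV-1 integrase (200 nM final) preincubated 30 min at 30 °C with inhibitor in buffer (pH 7.2 MOPS, NaCl, HEPES, EDTA, DTT, 10% glycerol, 7.5 mM MnCl₂, 0.1 mg/ml BSA, 2-mercaptoethanol, 10% DMSO). 20 nM 5'-³²P-labeled linear oligonucleotide substrate then added for 1 h. Quenched with formamide loading dye; products resolved on denaturing 20% polyacrylamide/urea gel. IC₅₀ reported for each step.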

HCT-116 = assay: Growth inhibition of human HCT116 cells; assay type: functional; how it was run: as §1
SF-268 [3] = assay: as §2; assay type: functional; how it was run: as §1; remark: listed apart in the source
LOX IMVI = assay: Growth inhibition of human LOX IMVI cells; assay type: functional; settings: Homo sapiens, LOX IMVI; how it was run: as §1
Malme-3M = assay: Growth inhibition of human MALME-3M cells; assay type: functional; how it was run: as §1
CCRF-CEM = assay: Growth inhibition of human CCRF-CEM cells; assay type: functional; how it was run: as §1
T47D = assay: Growth inhibition of human T47D cells; assay type: functional; how it was run: as §1
KM12 = assay: Growth inhibition of human KM12 cells; assay type: functional; how it was run: as §1
SN12C = assay: Growth inhibition of human SN12C cells; assay type: functional; how it was run: as §1
[4] = molecular target: T1, Human immunodeficiency virus type 1 integrase; assay: Inhibition of HIV1 integrase strand transfer activity; how it was run: as §3
HCC 2998 = assay: Growth inhibition of human HCC2998 cells; assay type: functional; how it was run: as §1
EKVX = assay: Growth inhibition of human EKVX cells; assay type: functional; how it was run: as §1
MOLT-4 = assay: Growth inhibition of human MOLT4 cells; assay type: functional; how it was run: as §1
A498 = assay: Growth inhibition of human A498 cells; assay type: functional; how it was run: as §1

## Cc1cc(S(=O)(=O)Nc2nc3cc(-c4ccccc4)sc3c(=O)n2Cc2ccccc2)c(S)cc1Cl
SNB-19
  GI50: > 100 µM
SR
  GI50: > 100 µM
SF-268 [1]
  GI50: > 100 µM
SK-MEL-5
  GI50: > 100 µM
UACC-62
  GI50: > 100 µM
M14
  GI50: > 100 µM
HOP-62
  GI50: > 100 µM
SNB-75
  GI50: > 100 µM
BT-549
  GI50: > 100 µM
NCI-H522
  GI50: > 100 µM
NCI-H322M
  GI50: > 100 µM
[2]
  IC50: 9 µM
HCT-116
  GI50: > 100 µM
SF-268 [3]
  GI50: > 100 µM
LOX IMVI
  GI50: > 100 µM
Malme-3M
  GI50: > 100 µM
CCRF-CEM
  GI50: > 100 µM
T47D
  GI50: > 100 µM
KM12
  GI50: > 100 µM
SN12C
  GI50: > 100 µM
[4]
  IC50: 6 µM
HCC 2998
  GI50: > 100 µM
EKVX
  GI50: > 100 µM
MOLT-4
  GI50: > 100 µM
A498
  GI50: > 100 µM
